Laboratory results as given in ChEMBL document CHEMBL3860087, “New Broad-Spectrum Antibacterial Amphiphilic Aminoglycosides Active against Resistant Bacteria: From Neamine Derivatives to Smaller Neosamine Analogues” (J Med Chem, 2016).
Converted amounts (≈) assume the structure as drawn.

Columns and labels:
Staphylococcus aureus [1] = test: Antibacterial activity against Staphylococcus aureus ATCC 25923 by microdilution method; type: functional
Summary of the method: (§1)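 Broth microdilution per CLSI in cation-adjusted Mueller–Hinton broth. Strains were grown overnight at 37 °C on trypticase soy agar, and a fresh culture was used. Starting inoculum was 10^6 cells.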

Staphylococcus aureus [2] = test: Antibacterial activity against NorA expressing Staphylococcus aureus 1 by microdilution method
Staphylococcus aureus [3] = test: Antibacterial activity against healthcare-acquired methicillin-resistant Staphylococcus aureus ATCC 33592 by microdilution method; type: functional; summary of the method: as §1
Pseudomonas aeruginosa [4] = test: Antibacterial activity against Pseudomonas aeruginosa ATCC 27853 by microdilution method; type: functional
Summary of the method: (§2)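 Strains grown overnight at 37 °C on trypticase soy agar; MIC by broth microdilution from fresh culture in cation-adjusted Mueller–Hinton broth, starting inoculum 10^6 cells, following CLSI recommendations.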

Pseudomonas aeruginosa [5] = test: Antibacterial activity against AAC6'-2A expressing Pseudomonas aeruginosa F03 by microdilution method; type: functional; summary of the method: as §2
Pseudomonas aeruginosa [6] = test: Antibacterial activity against MexXY expressing Pseudomonas aeruginosa PA22 by microdilution method; type: functional; summary of the method: as §2
Pseudomonas aeruginosa [7] = test: Antibacterial activity against triABC deficient Pseudomonas aeruginosa PA406 by microdilution method; type: functional; summary of the method: as §2
Acinetobacter lwoffii [8] = test: Antibacterial activity against Acinetobacter lwoffii ATCC 17925 by microdilution method; type: functional; summary of the method: as §2
Acinetobacter lwoffii [9] = test: Antibacterial activity against APH3'-VIA expressing Acinetobacter lwoffii AI.88-483 by microdilution method; type: functional; summary of the method: as §2
Escherichia coli [10] = test: Antibacterial activity against AAC6'-IB expressing Escherichia coli PAZ505H8101 by microdilution method; type: functional; summary of the method: as §2
Escherichia coli [11] = test: Antibacterial activity against ANT2''-IA expressing Escherichia coli L8058.1 by microdilution method; type: functional; summary of the method: as §2
Klebsiella pneumoniae = test: Antibacterial activity against Klebsiella pneumoniae ATCC 700603 by microdilution method; type: functional; summary of the method: as §2
[12] = Cytotoxicity against mouse J774 cells assessed as cell viability at 10 uM after 24 hrs by MTT assay relative to control; type: toxicity, cell-based; conditions: J774 cells, read-out: Activity
Summary of the method: (§3)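 Murine J774 macrophages exposed 24 h to 10 or 30 μM compound, then 1 h with 0.2 mg/mL MTT; reaction stopped with DMSO, OD read at 570 nm as metabolic-activity viability. Number of independent experiments given per value.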

[13] = Cytotoxicity against mouse J774 cells assessed as cell viability at 30 uM after 24 hrs by MTT assay relative to control; type: toxicity, cell-based; conditions: J774 cells, read-out: Activity; summary of the method: as §3
Escherichia coli [14] = test: microbe, parasite or virus in culture; conditions: ATCC 25922

| Molecule | MIC (Staphylococcus aureus [1]) [µg/mL] | MIC (Staphylococcus aureus [2]) [µg/mL] | MIC (Staphylococcus aureus [3]) [µg/mL] | MIC (Pseudomonas aeruginosa [4]) [µg/mL] | MIC (Pseudomonas aeruginosa [5]) [µg/mL] | MIC (Pseudomonas aeruginosa [6]) [µg/mL] | MIC (Pseudomonas aeruginosa [7]) [µg/mL] | MIC (Acinetobacter lwoffii [8]) [µg/mL] | MIC (Acinetobacter lwoffii [9]) [µg/mL] | MIC (Escherichia coli [10]) [µg/mL] | MIC (Escherichia coli [11]) [µg/mL] | MIC (Klebsiella pneumoniae) [µg/mL] | viability at 24 h, 10 µM [12] [%] | viability at 24 h, 30 µM [13] [%] | MIC (Escherichia coli [14]) [µg/mL] |
| --- | --- | --- | --- | --- | --- | --- | --- | --- | --- | --- | --- | --- | --- | --- | --- |
| C=CCO[C@H]1O[C@H](CN)[C@@H](OCc2ccc3ccccc3c2)[C@H](OCc2ccc3ccccc3c2)[C@H]1N | 8 (≈ 16 µM) | 8 (≈ 16 µM) | 8 (≈ 16 µM) | > 128 | > 128 | > 128 | 32 (≈ 64.2 µM) | 8 (≈ 16 µM) | 64 (≈ 128 µM) | 64 (≈ 128 µM) | 128 (≈ 257 µM) | > 128 | 86.9 | 28.3 | 64 (≈ 128 µM) |
| CCCCCCCCCO[C@@H]1[C@@H](N)[C@@H](OCC(O)CNCCN)O[C@H](CN)[C@H]1OCCCCCCCCC (mixture of isomers) | 2 | 2 | 2 | 8 | 4 to 8 | 4 to 8 | 8 | 2 | 16 to 32 | 4 to 8 | 4 to 8 | 8 to 16 | 87.5 | 53 | 8 |
| NC[C@H]1O[C@H](O[C@H]2[C@H](O)[C@@H](O[C@H]3O[C@H](CO)[C@@H](O)[C@H](N)[C@H]3O)[C@H](N)C[C@@H]2N)[C@H](N)C[C@@H]1O [TOBRAMYCIN] | 0.25 (≈ 0.535 µM) | 0.5 (≈ 1.07 µM) | 64 (≈ 137 µM) | < 0.25 | 128 (≈ 274 µM) | 0.5 (≈ 1.07 µM) | < 0.25 | < 0.25 | 0.5 to 1 (≈ 1.07 to 2.14 µM) | 32 (≈ 68.4 µM) | 64 (≈ 137 µM) | 4 to 8 (≈ 8.56 to 17.1 µM) | 99.7 | 83.2 | 1 (≈ 2.14 µM) |
| CCCCCCCCCO[C@@H]1[C@@H](N)[C@@H](OCC(O)CNCCO)O[C@H](CN)[C@H]1OCCCCCCCCC (mixture of isomers) | 4 | 1 to 2 | 1 to 2 | 8 | 8 | 8 | 8 | 2 | 4 to 8 | 8 | 4 to 8 | 8 | 99.1 | 10.1 | 4 to 8 |
| C=CCO[C@H]1O[C@H](CN)[C@@H](OCCCCCCCCC)[C@H](OCCCCCCCCC)[C@H]1N | 4 (≈ 8.5 µM) | 4 (≈ 8.5 µM) | 4 (≈ 8.5 µM) | > 128 | > 128 | > 128 | > 128 | 4 to 8 (≈ 8.5 to 17 µM) | 32 (≈ 68 µM) | > 128 | > 128 | 128 (≈ 272 µM) | 91.4 | 6.6 | 32 to 64 (≈ 68 to 136 µM) |
| C=CCO[C@H]1O[C@H](CN)[C@@H](OCCCc2ccc3ccccc3c2)[C@H](OCCCc2ccc3ccccc3c2)[C@H]1N | 4 to 8 (≈ 7.21 to 14.4 µM) | 4 (≈ 7.21 µM) | 4 to 8 (≈ 7.21 to 14.4 µM) | 128 (≈ 231 µM) | > 128 | > 128 | 32 (≈ 57.7 µM) | 4 to 8 (≈ 7.21 to 14.4 µM) | 64 (≈ 115 µM) | 64 (≈ 115 µM) | 64 (≈ 115 µM) | 128 (≈ 231 µM) | 105 | 7 | 32 to 64 (≈ 57.7 to 115 µM) |
| CCCCCCCCCO[C@@H]1[C@@H](N)[C@@H](OCC(O)CNCCCO)O[C@H](CN)[C@H]1OCCCCCCCCC (mixture of isomers) | 2 | 1 to 2 | 1 to 2 | 8 | 8 | 8 | 8 | 1 | 8 | 4 | 4 | 8 to 16 | 89.9 | 13.7 | 4 to 8 |
| C=CCO[C@H]1O[C@H](CN)[C@@H](O)[C@H](O)[C@H]1N | > 128 | > 128 | > 128 | > 128 | > 128 | > 128 | > 128 | > 128 | > 128 | > 128 | > 128 | > 128 | 82.2 | 82.1 | > 128 |
| NC[C@H]1O[C@H](O[C@H]2[C@H](O)[C@@H](O)[C@H](N)C[C@@H]2N)[C@H](N)[C@@H](OCc2ccc3ccccc3c2)[C@@H]1OCc1ccc2ccccc2c1 | 2 to 4 (≈ 3.32 to 6.64 µM) | 2 to 4 (≈ 3.32 to 6.64 µM) | 4 to 8 (≈ 6.64 to 13.3 µM) | 16 (≈ 26.5 µM) | 128 (≈ 212 µM) | 128 (≈ 212 µM) | 2 to 4 (≈ 3.32 to 6.64 µM) | 4 (≈ 6.64 µM) | > 128 | 8 to 16 (≈ 13.3 to 26.5 µM) | 16 to 32 (≈ 26.5 to 53.1 µM) | > 128 | 79.1 | – | 16 to 32 (≈ 26.5 to 53.1 µM) |
| NC[C@H]1O[C@H](O[C@H]2[C@H](O)[C@@H](OCc3ccc4ccccc4c3)[C@H](N)C[C@@H]2N)[C@H](N)[C@@H](OCc2ccc3ccccc3c2)[C@@H]1O | 8 (≈ 13.3 µM) | 4 to 8 (≈ 6.64 to 13.3 µM) | 8 to 16 (≈ 13.3 to 26.5 µM) | 64 to 128 (≈ 106 to 212 µM) | 64 to 128 (≈ 106 to 212 µM) | > 128 | 2 to 4 (≈ 3.32 to 6.64 µM) | 4 to 8 (≈ 6.64 to 13.3 µM) | 128 (≈ 212 µM) | 32 (≈ 53.1 µM) | 64 to 128 (≈ 106 to 212 µM) | 128 (≈ 212 µM) | 86 | 75.9 | 32 to 64 (≈ 53.1 to 106 µM) |
| NCC[C@H](O)C(=O)N[C@@H]1C[C@H](N)[C@@H](O[C@H]2O[C@H](CN)[C@@H](O)[C@H](O)[C@H]2O)[C@H](O)[C@H]1O[C@H]1O[C@H](CO)[C@@H](O)[C@H](N)[C@H]1O [AMIKACIN] | 4 (≈ 6.83 µM) | 2 (≈ 3.42 µM) | 8 to 16 (≈ 13.7 to 27.3 µM) | 2 to 4 (≈ 3.42 to 6.83 µM) | 8 (≈ 13.7 µM) | 8 (≈ 13.7 µM) | 1 (≈ 1.71 µM) | < 0.25 | 128 (≈ 219 µM) | 64 (≈ 109 µM) | 2 (≈ 3.42 µM) | 1 (≈ 1.71 µM) | 81.2 | 92 | 4 (≈ 6.83 µM) |
| CCCCCCCCCO[C@@H]1[C@@H](N)[C@@H](OC[C@H](O)CN=[N+]=[N-])O[C@H](CN)[C@H]1OCCCCCCCCC | 2 (≈ 3.78 µM) | 2 (≈ 3.78 µM) | 2 (≈ 3.78 µM) | > 128 | > 128 | 128 (≈ 242 µM) | > 128 | 4 (≈ 7.55 µM) | > 128 | > 128 | > 128 | > 128 | 62.2 | 5.9 | 32 (≈ 60.4 µM) |
| CCCCCCCCCO[C@@H]1[C@@H](N)[C@@H](OCC(O)CO)O[C@H](CN)[C@H]1OCCCCCCCCC (mixture of isomers) | 2 | 2 | 2 | 64 | 64 | 64 | 64 | 1 | 8 | 16 | 8 | 64 | 89.7 | 8.8 | 8 |
| CCCCCCCCCO[C@@H]1[C@@H](N)[C@@H](OC[C@H](O)CN)O[C@H](CN)[C@H]1OCCCCCCCCC | 2 (≈ 3.97 µM) | 2 (≈ 3.97 µM) | 2 (≈ 3.97 µM) | 8 (≈ 15.9 µM) | 8 (≈ 15.9 µM) | 8 (≈ 15.9 µM) | 8 (≈ 15.9 µM) | 2 (≈ 3.97 µM) | 8 (≈ 15.9 µM) | 4 (≈ 7.94 µM) | 4 (≈ 7.94 µM) | 8 to 16 (≈ 15.9 to 31.8 µM) | 88 | 14.4 | 4 (≈ 7.94 µM) |
| NC[C@@H]1O[C@H](O[C@H]2[C@@H](O)[C@H](O[C@@H]3[C@@H](O)[C@H](N)C[C@H](N)[C@H]3O[C@H]3O[C@H](CN)[C@@H](O)[C@H](O)[C@H]3N)O[C@@H]2CO)[C@H](N)[C@@H](O)[C@@H]1O [FRAMYCETIN] | 1 to 2 (≈ 1.63 to 3.25 µM) | 0.5 (≈ 0.813 µM) | > 128 | 64 (≈ 104 µM) | 128 (≈ 208 µM) | 32 to 64 (≈ 52.1 to 104 µM) | 2 (≈ 3.25 µM) | < 0.25 | 64 to 128 (≈ 104 to 208 µM) | 4 (≈ 6.51 µM) | 1 (≈ 1.63 µM) | 4 to 8 (≈ 6.51 to 13 µM) | 87.3 | 69.8 | 2 (≈ 3.25 µM) |
| CCCCCCCCCO[C@@H]1[C@@H](N)[C@@H](OC[C@@H](O)CN)O[C@H](CN)[C@H]1OCCCCCCCCC | 2 (≈ 3.97 µM) | 1 (≈ 1.99 µM) | 2 (≈ 3.97 µM) | 4 to 8 (≈ 7.94 to 15.9 µM) | 8 (≈ 15.9 µM) | 8 (≈ 15.9 µM) | 4 to 8 (≈ 7.94 to 15.9 µM) | 2 (≈ 3.97 µM) | 4 (≈ 7.94 µM) | 4 (≈ 7.94 µM) | 4 to 8 (≈ 7.94 to 15.9 µM) | 8 (≈ 15.9 µM) | 85.1 | 7.2 | 4 (≈ 7.94 µM) |
| GENTAMICIN | 0.25 to 0.5 | – | 1 | 1 | > 128 | 4 | < 0.25 | < 0.25 | 2 | 1 | 64 | 4 to 8 | – | – | – |
